Results as given in ChEMBL document CHEMBL1649123, “Erythromycin- and chloramphenicol-induced ribosomal assembly defects are secondary effects of protein synthesis inhibition” (2009).
Values after ≈ are worked out from the molar mass of the structure shown. Active and inactive are the calls of the source. The rule behind the calls is not given here.

Experiments:
Escherichia coli [1] = experiment: Inhibition of large ribosomal subunit assembly in Escherichia coli assessed as accumulation of 23S rRNA in 70S and 50S fractions at 7 ug/ml after 2 hrs by sucrose gradient fractionation at 25 degC; format: functional, organism-based
Summary of the method: (§1)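 MG1655 grown in 2× YT at 25 or 37°C to A600 0.2, then drug added (final concentration as per line). Incubated 2 h at 25°C or 1 h at 37°C. Freeze-thaw lysis used lysozyme and DNase I. Lysate was run on a 10–25% sucrose gradient in buffer D, pH 8, for 13.5 h at 4°C. Fraction RNA was dot-blotted with 32P-labelled 16S/23S oligonucleotide probes, loading 0.2 pmol 50S-fraction 23S RNA.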

Escherichia coli [2] = experiment: Inhibition of large ribosomal subunit assembly in Escherichia coli assessed as accumulation of 23S rRNA in 40S fraction at 7 ug/ml after 2 hrs by sucrose gradient fractionation at 25 degC; format: functional, organism-based; summary of the method: as §1
Escherichia coli [3] = experiment: Inhibition of small ribosomal subunit assembly in Escherichia coli assessed as accumulation of 16S rRNA at 7 ug/ml after 2 hrs by sucrose gradient fractionation at 25 degC; format: functional, organism-based; summary of the method: as §1
Escherichia coli [4] = experiment: Inhibition of large ribosomal subunit assembly in Escherichia coli assessed as accumulation of 23S rRNA in 70S and 50S fractions at 7 ug/ml after 1 hr by sucrose gradient fractionation at 37 degC; format: functional, organism-based; summary of the method: as §1
Escherichia coli [5] = experiment: Inhibition of large ribosomal subunit assembly in Escherichia coli assessed as accumulation of 23S rRNA in 40S fraction at 7 ug/ml after 1 hr by sucrose gradient fractionation at 37 degC; format: functional, organism-based; summary of the method: as §1
Escherichia coli [6] = experiment: Inhibition of small ribosomal subunit assembly in Escherichia coli assessed as accumulation of 16S rRNA at 7 ug/ml after 1 hr by sucrose gradient fractionation at 37 degC; format: functional, organism-based; summary of the method: as §1
Escherichia coli [7] = experiment: Inhibition of ribosomal subunit assembly in Escherichia coli assessed as accumulation of partially processed 23S rRNA in 30S, 40S and 50S fractions at 100 ug/ml after 1 hr by primer extension analysis at 37 degC; format: functional, organism-based
Summary of the method: (§2)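 Ribosomes from MG1655 drug-treated in 2× YT (1 h at 37°C or 2 h at 25°C from A600 0.2) were separated on 10–25% sucrose gradients. RNA was isolated from fractions by isopropanol precipitation and guanidinium thiocyanate/silica binding. 5′ ends of 23S and 16S rRNA were mapped by reverse transcription from specific primers, alongside sequencing lanes.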

Escherichia coli [8] = experiment: Inhibition of ribosomal subunit assembly in Escherichia coli assessed as accumulation of partially processed 23S rRNA in 30S, 40S and 50S fractions at 7 ug/ml after 1 hr by primer extension analysis at 37 degC; format: functional, organism-based; summary of the method: as §2
Escherichia coli [9] = experiment: Inhibition of ribosomal subunit assembly in Escherichia coli assessed as accumulation of partially processed 23S rRNA in 30S, 40S and 50S fractions at 7 ug/ml after 2 hrs by primer extension analysis at 25 degC; format: functional, organism-based; summary of the method: as §2
Escherichia coli [10] = experiment: Inhibition of ribosomal subunit assembly in Escherichia coli assessed as accumulation of partially processed 23S rRNA in 30S, 40S and 50S fractions at 100 ug/ml after 2 hrs by primer extension analysis at 25 degC; format: functional, organism-based; summary of the method: as §2
Escherichia coli [11] = experiment: Inhibition of ribosomal subunit assembly in Escherichia coli assessed as retardation of 16S rRNA processing at 100 ug/ml after 1 hr by primer extension analysis at 37 degC; format: functional, organism-based; summary of the method: as §2
Escherichia coli [12] = experiment: Inhibition of ribosomal subunit assembly in Escherichia coli assessed as retardation of 16S rRNA processing at 7 ug/ml after 1 hr by primer extension analysis at 37 degC; format: functional, organism-based; summary of the method: as §2
Escherichia coli [13] = experiment: Inhibition of ribosomal subunit assembly in Escherichia coli assessed as retardation of 16S rRNA processing at 7 ug/ml after 2 hrs by primer extension analysis at 25 degC; format: functional, organism-based; summary of the method: as §2
Escherichia coli [14] = experiment: Inhibition of ribosomal subunit assembly in Escherichia coli assessed as retardation of 16S rRNA processing at 100 ug/ml after 2 hrs by primer extension analysis at 25 degC; format: functional, organism-based; summary of the method: as §2
Escherichia coli [15] = experiment: Inhibition of ribosomal subunit assembly in Escherichia coli assessed as reduction in mature 23S rRNA at 7 ug/ml; format: functional
Escherichia coli [16] = experiment: Inhibition of ribosomal subunit assembly in Escherichia coli assessed as accumulation of assembly-deffective particles between 50S and 20S regions after 10 mins by sucrose gradient fractionation; format: functional, organism-based
Summary of the method: (§3)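 Cells grown at 37°C in tryptone/yeast extract/NaCl to A600 0.2, then exposed to erythromycin (final 100 μg/ml) or chloramphenicol (final 7 μg/ml). After 5, 10 or 60 min, pulsed 5 min with [3H]uridine, 2 μCi per 50 ml; some samples chased 5 min with rifampin, final 500 μg/ml. Sucrose gradients cut into 40 fractions; TCA-precipitable radioactivity counted by scintillation.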

Escherichia coli [17] = experiment: Inhibition of ribosomal subunit assembly in Escherichia coli assessed as accumulation of assembly-deffective particles between 50S and 20S regions after 60 mins by sucrose gradient fractionation; format: functional, organism-based; summary of the method: as §3
Escherichia coli [18] = experiment: Antimicrobial activity against Escherichia coli at 7 ug/ml after 8 hrs; format: functional
Summary of the method: (§4)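 E. coli MG1655 culture growth followed by optical density over 8 h, with the drug-treated culture expressed relative to an untreated control culture.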

Escherichia coli [19] = experiment: Inhibition of large ribosomal subunit assembly in Escherichia coli assessed as accumulation of 23S rRNA in 70S and 50S fractions at 100 ug/ml after 2 hrs by sucrose gradient fractionation at 25 degC; format: functional, organism-based; summary of the method: as §1
Escherichia coli [20] = experiment: Inhibition of large ribosomal subunit assembly in Escherichia coli assessed as accumulation of 23S rRNA in 40S fraction at 100 ug/ml after 2 hrs by sucrose gradient fractionation at 25 degC; format: functional, organism-based; summary of the method: as §1
Escherichia coli [21] = experiment: Inhibition of small ribosomal subunit assembly in Escherichia coli assessed as accumulation of 16S rRNA at 100 ug/ml after 2 hrs by sucrose gradient fractionation at 25 degC; format: functional, organism-based; summary of the method: as §1
Escherichia coli [22] = experiment: Inhibition of large ribosomal subunit assembly in Escherichia coli assessed as accumulation of 23S rRNA in 70S and 50S fractions at 100 ug/ml after 1 hr by sucrose gradient fractionation at 37 degC; format: functional, organism-based; summary of the method: as §1
Escherichia coli [23] = experiment: Inhibition of large ribosomal subunit assembly in Escherichia coli assessed as accumulation of 23S rRNA in 40S fraction at 100 ug/ml after 1 hr by sucrose gradient fractionation at 37 degC; format: functional, organism-based; summary of the method: as §1
Escherichia coli [24] = experiment: Inhibition of small ribosomal subunit assembly in Escherichia coli assessed as accumulation of 16S rRNA at 100 ug/ml after 1 hr by sucrose gradient fractionation at 37 degC; format: functional, organism-based; summary of the method: as §1
Escherichia coli [25] = experiment: Inhibition of ribosomal subunit assembly in Escherichia coli assessed as reduction in mature 23S rRNA at 100 ug/ml; format: functional
Escherichia coli [26] = experiment: Inhibition of ribosomal subunit assembly in Escherichia coli assessed as reduction in mature 23S rRNA at 7 ug/ml in presence of E-peptide; format: functional
Staphylococcus aureus [27] = experiment: Antimicrobial activity against Staphylococcus aureus UCN18 with A2059G mutation in rrl allele; format: functional
Summary of the method: (§5)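 Clinical S. aureus isolates carrying rRNA operon mutations: UCN14 has A2058T in 4 of 5 rrl alleles, UCN17 has A2058G in 4 of 6, and UCN18 has A2059G in 3 of 5. MIC was determined for erythromycin by microbroth dilution in 96-well plates.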

Staphylococcus aureus [28] = experiment: Antimicrobial activity against Staphylococcus aureus UCN14 with A2058T mutation in rrl allele; format: functional; summary of the method: as §5
Staphylococcus aureus [29] = experiment: Antimicrobial activity against Staphylococcus aureus UCN17 with A2058G mutation in rrl allele; format: functional; summary of the method: as §5
Escherichia coli [30] = experiment: Antimicrobial activity against Escherichia coli at 100 ug/ml after 8 hrs; format: functional; summary of the method: as §4

SMILES	inhibition (Escherichia coli [7])	inhibition (Escherichia coli [8])	inhibition (Escherichia coli [9])	inhibition (Escherichia coli [10])	inhibition (Escherichia coli [11])	inhibition (Escherichia coli [12])	inhibition (Escherichia coli [13])	inhibition (Escherichia coli [14])	inhibition (Escherichia coli [16])	inhibition (Escherichia coli [17])	also measured
O=C(N[C@H](CO)[C@H](O)c1ccc([N+](=O)[O-])cc1)C(Cl)Cl [CHLORAMPHENICOL]	Active	Active	Active	Active	Active	Active	Active	Active	Active	Active	inhibition (Escherichia coli [1]): Active; inhibition (Escherichia coli [2]): Active; inhibition (Escherichia coli [3]): Active; inhibition (Escherichia coli [4]): Active; inhibition (Escherichia coli [5]): Active; inhibition (Escherichia coli [6]): Active; inhibition at 7 µg/mL (Escherichia coli [15]): 50%; Activity (Escherichia coli [18]): 70%
CC[C@H]1OC(=O)[C@H](C)[C@@H](O[C@H]2C[C@@](C)(OC)[C@@H](O)[C@H](C)O2)[C@H](C)[C@@H](O[C@@H]2O[C@H](C)C[C@H](N(C)C)[C@H]2O)[C@](C)(O)C[C@@H](C)C(=O)[C@H](C)[C@@H](O)[C@]1(C)O [ERYTHROMYCIN]	Active	Active	Active	Active	Active	Active	Active	Active	Active	Active	inhibition (Escherichia coli [19]): Active; inhibition (Escherichia coli [20]): Active; inhibition (Escherichia coli [21]): Active; inhibition (Escherichia coli [22]): Active; Activity (Escherichia coli [23]): Active; inhibition (Escherichia coli [24]): Active; inhibition at 100 µg/mL (Escherichia coli [25]): 30%; inhibition at 7 µg/mL (Escherichia coli [26]): 60%; MIC (Staphylococcus aureus [27]): 512 µg/mL (≈ 698 µM); MIC (Staphylococcus aureus [28]): 512 µg/mL (≈ 698 µM); MIC (Staphylococcus aureus [29]): 512 µg/mL (≈ 698 µM); Activity (Escherichia coli [30]): 70%
